# Assay results reported in ChEMBL document CHEMBL4680120, “Novel anti-Alzheimer phenol-lipoyl hybrids: Synthesis, physico-chemical characterization, and biological evaluation” (Eur J Med Chem, 2020).
# Active and inactive are the calls of the source. No cut-off for these calls is given here.
# Tests used:
# [1] = Solubility of compound in water by HPLC analysis; format: physicochemical
# [2] = Stability in simulated gastric fluid at pH 1.2 assessed as relative difference measured after 15 mins in presence of pepsin by HPLC analysis; format: ADME; conditions: isolated protein, pH 1.2, 0.25 h
# Method in brief: (§1)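 Incubation in simulated gastric fluid (pH 1.2, pepsin) or simulated intestinal fluid (pH 6.8, pancreatin). Aliquots deproteinized with ice-cold acetonitrile, centrifuged at 4°C and 12000 rpm for 10 min, filtered, analyzed by HPLC. RD% = (Ci − Cf)/Ci × 100. Stable if RD < 5%. Means of three experiments.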
# [3] = Stability in simulated gastric fluid at pH 1.2 assessed as relative difference measured after 30 mins in presence of pepsin by HPLC analysis; format: ADME; conditions: isolated protein, pH 1.2, 0.5 h; method in brief: as §1
# [4] = Stability in simulated gastric fluid at pH 1.2 assessed as relative difference measured after 60 mins in presence of pepsin by HPLC analysis; format: ADME; conditions: isolated protein, pH 1.2, 1 h; method in brief: as §1
# [5] = Stability in simulated intestinal fluid at pH 6.8 assessed as relative difference measured after 15 mins in presence of pancreatin by HPLC analysis; format: ADME; conditions: simulated gi fluid, pH 6.8, 0.25 h; method in brief: as §1
# [6] = Stability in simulated intestinal fluid at pH 6.8 assessed as relative difference measured after 30 mins in presence of pancreatin by HPLC analysis; format: ADME; conditions: simulated gi fluid, pH 6.8, 0.5 h; method in brief: as §1
# [7] = Stability in simulated intestinal fluid at pH 6.8 assessed as relative difference measured after 60 mins in presence of pancreatin by HPLC analysis; format: ADME; conditions: simulated gi fluid, pH 6.8, 1 h; method in brief: as §1
# [8] = Stability in simulated intestinal fluid at pH 6.8 assessed as relative difference measured after 120 mins in presence of pancreatin by HPLC analysis; format: ADME; conditions: simulated gi fluid, pH 6.8, 2 h; method in brief: as §1
# [9] = Stability in simulated intestinal fluid at pH 6.8 assessed as relative difference measured after 180 mins in presence of pancreatin by HPLC analysis; format: ADME; conditions: simulated gi fluid, pH 6.8, 3 h; method in brief: as §1
# [10] = Half life in human plasma by HPLC analysis; format: ADME, cell-free
# Method in brief: (§2)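 Compound stock added to human plasma pre-warmed to 37°C and diluted with 0.02 M phosphate buffer (pH 7.4) to 80% plasma. 100 μL samples taken over time, quenched with 200 μL cold acetonitrile, centrifuged, and supernatant analyzed by HPLC. t½ and kobs are means of three experiments.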
# [11] = system: SH-SY5Y; assay: Cytotoxicity against human SH-SY5Y cells assessed as reduction in cell viability at 1 to 250 mg/l measured after 48 hrs by MTT assay; format: cell-based; conditions: dose 1-250 mg/L
# Method in brief: (§3)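 SH-SY5Y cells grown in DMEM/F12 with 10% FBS and differentiated with retinoic acid (10 μM), seeded at 1×10^4 per well and cultured 24 h. Cells were given hybrids at 1–250 mg/L with or without Aβ1-42 (20 μM) for 48 h. MTT (5 mg/mL) added for 4 h at 37°C, DMSO solubilization, read at 570/630 nm. LDH read at 450 nm. Five independent experiments.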
# [12] = system: SH-SY5Y; assay: Neuroprotective activity against amyloid beta (1 to 42)-induced toxicity in human SH-SY5Y cells assessed as increase in cell viability at 1 to 250 mg/l measured after 48 hrs by MTT assay; format: functional, cell-based; conditions: dose 1-250 mg/L; method in brief: as §3
# [13] = system: SH-SY5Y; assay: Neuroprotective activity against amyloid beta (1 to 42)-induced toxicity in human SH-SY5Y cells assessed as increase in cell viability at 1 to 250 mg/l measured after 48 hrs by LDH release assay; format: functional, cell-based; conditions: dose 1-250 mg/L; method in brief: as §3
# [14] = system: SH-SY5Y; assay: Neuroprotective activity against amyloid beta (1 to 42)-induced apoptosis in human SH-SY5Y cells assessed as decrease in DNA fragmentation at IC50 measured after 48 hrs by Hoechst 33258 staining based fluorescence microscopic assay; format: functional, cell-based
# Method in brief: (§4)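 Differentiated SH-SY5Y cells, 4×10^4 per well, exposed 48 h to Aβ1-42 (20 μM) with or without hybrid. Fixed in 4% paraformaldehyde for 30 min, stained with Hoechst 33258 for 15 min. Nuclear chromatin condensation and DNA fragmentation scored by fluorescence microscopy at ×200.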
# [15] = system: SH-SY5Y; assay: Neuroprotective activity against amyloid beta (1 to 42)-induced apoptosis in human SH-SY5Y cells assessed as decrease in DNA condensation at IC50 measured after 48 hrs by Hoechst 33258 staining based fluorescence microscopic assay; format: functional, cell-based; method in brief: as §4
# [16] = system: SH-SY5Y; assay: Neuroprotective activity against amyloid beta (1 to 42)-induced apoptosis in human SH-SY5Y cells assessed as early apoptotic cells at IC50 measured after 48 hrs by Annexin-V/Propidium iodide staining based flow cytometry (reference value: 0.74%); format: functional
# [17] = system: SH-SY5Y; assay: Neuroprotective activity against amyloid beta (1 to 42)-induced apoptosis in human SH-SY5Y cells assessed as late apoptotic cells at IC50 measured after 48 hrs by Annexin-V/Propidium iodide staining based flow cytometry (reference value: 33.72%); format: functional
# [18] = system: SH-SY5Y; assay: Neuroprotective activity against amyloid beta (1 to 42)-induced apoptosis in human SH-SY5Y cells assessed as necrotic cells at IC50 measured after 48 hrs by Annexin-V/Propidium iodide staining based flow cytometry (reference value: 6.99%); format: functional
# [19] = system: Erythrocyte; assay: Antioxidant activity in human RBC assessed as increase in total antioxidant capacity level up to 400 ug/ml measured after 72 hrs relative to control; format: functional; conditions: dose microg/ml <=400
# [20] = system: Erythrocyte; assay: Cytoprotective activity against H2O2-induced oxidative damage in human RBC assessed as increase in cell viability measured after 72 hrs by MTT assay; format: functional, cell-based
# [21] = system: Erythrocyte; assay: Cytoprotective activity against H2O2-induced oxidative damage in human RBC assessed as increase in cell viability measured after 72 hrs by LDH release assay; format: functional, cell-based
# Method in brief: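 Heparinized whole blood cultured with phytohemagglutinin. Cells were co-incubated with 50 or 100 μM hybrid and H2O2 (25 μM). Viability was read by MTT: lymphocytes at 2×10^5 per well, MTT 4 h at 37°C, formazan dissolved in DMSO, absorbance 570 nm. LDH release was measured on 100 μL medium with a commercial kit. Results are relative to untreated control.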
# [22] = system: Erythrocyte; assay: Cytoprotective activity against H2O2-induced oxidative damage in human RBC assessed as recovery of H2O2-induced cell death at 50 to 100 uM measured after 72 hrs by MTT assay relative to control; format: functional; conditions: dose 50-100 µM
# [23] = system: Erythrocyte; assay: Cytoprotective activity against H2O2-induced oxidative damage in human RBC assessed as recovery of H2O2-induced cell death at 50 to 100 uM measured after 72 hrs by LDH release assay relative to control; format: functional; conditions: dose 50-100 µM
# Method in brief: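 Heparinised human whole blood cultured in phytohemagglutinin-containing chromosome medium and co-incubated with hybrids and H2O2 at 37C for 72 h. LDH released into the culture medium was measured with a commercial kit. Triton X-100 served as positive control, with untreated cultures as reference. Cytoprotection was expressed as viability relative to control.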
# [24] = system: Erythrocyte; assay: Cytoprotective activity against H2O2-induced oxidative damage in human RBC assessed as restoration of antioxidant activity measured after 72 hrs by TAC assay; format: functional, cell-based
# [25] = Stability in human plasma assessed as observed rate constant by HPLC analysis; format: ADME, cell-free; method in brief: as §2
# [26] = system: Erythrocyte; assay: Cytoprotective activity against H2O2-induced oxidative damage in human RBC assessed as restoration of antioxidant activity at 50 to 100 uM measured after 72 hrs by TAC assay relative to control; format: functional; conditions: dose 50-100 µM
# [27] = Stability in simulated intestinal fluid at pH 6.8 assessed as hydrolysis measured immediately in presence of pancreatin by HPLC analysis; format: ADME; conditions: simulated gi fluid; method in brief: as §1
SMILES,solubility [1] [µg/mL],fold change (FC) [2] [%],fold change (FC) [3] [%],fold change (FC) [4] [%],fold change (FC) [5] [%],fold change (FC) [6] [%],fold change (FC) [7] [%],fold change (FC) [8] [%],fold change (FC) [9] [%],half-life [10] [min],K [25] [h⁻¹],Activity [11],Activity [12],Activity [13],also measured
COc1ccc(CC(=O)NCCCNC(=O)CCCCC2CCSS2)cc1OC (configuration not stated),42,2.9,1.89,4.03,0.45,0.73,0.9,1.32,2.09,> 720,,Non-Toxic,Active,Active,Activity [14]: Active; Activity [15]: Active; Activity [16]: 3.51%; Activity [17]: 16.01%; Activity [18]: 1.66%; Activity [19]: 4.2%; Activity [20]: Dose-dependent effect; Activity [21]: Dose-dependent effect; Activity [22]: 0.5%; Activity [23]: 0.4%; Activity [24]: Dose-dependent effect
O=C1O[C@H]([C@@H](O)CO)C(O)=C1O [ASCORBIC ACID],,,,,,,,,,,,,,,Activity [19]: 10.7%
O=C(CCCCC1CCSS1)NCCCNC(=O)Cc1ccc(O)c(O)c1 (configuration not stated),235,15.27,47.45,65.48,5.6,30.4,56.3,70,90.2,553,0.08,Non-Toxic,Active,Active,Activity [16]: 3.88%; Activity [17]: 13.72%; Activity [18]: 1.23%; Activity [19]: 26.5%; Activity [20]: Dose-dependent effect; Activity [21]: Dose-dependent effect; Activity [22]: 0.5%; Activity [23]: 0.4%; Activity [24]: Dose-dependent effect; Activity [26]: 79.2%
O=C(CCCCC1CCSS1)NCCCOC(=O)Cc1ccc(O)c(O)c1 (configuration not stated),933,72.4,86.54,100,,,,,,45,0.93,Non-Toxic,Active,Active,Stabilty [27]: Unstable
COc1cc(/C=C/C(=O)NCCNC(=O)CCCCC2CCSS2)ccc1O (configuration not stated),23,0.25,1.28,3.45,2.52,3.01,5.2,4.15,4.8,3450,0.012,Non-Toxic,Active,Active,

# More lines, main results first:
solubility [1] [µg/mL],fold change (FC) [2] [%],fold change (FC) [3] [%],fold change (FC) [4] [%],fold change (FC) [5] [%],fold change (FC) [6] [%],fold change (FC) [7] [%],fold change (FC) [8] [%],fold change (FC) [9] [%],half-life [10] [min],K [25] [h⁻¹],SMILES,Activity [11],Activity [12],Activity [13],also measured
2690,0.63,0.99,2.74,1.89,2.17,4.02,3.78,4.32,1390,0.031,O=C(CCCCC1CCSS1)NCCNC(=O)Cc1ccc(O)c(O)c1 (configuration not stated),Non-Toxic,Active,Active,
81,10.37,37.63,57.89,1.5,20.44,42.7,63,88.91,89.4,0.479,O=C(CCCCC1CCSS1)NCCCCNC(=O)Cc1ccc(O)c(O)c1 (configuration not stated),Non-Toxic,Active,Active,
,4.67,8.23,22.16,3,3.64,11.79,22.21,34.75,2190,0.019,COc1ccc(/C=C/C(=O)NCCCCNC(=O)CCCCC2CCSS2)cc1OC (configuration not stated),Non-Toxic,Active,Active,
736,12.34,46.72,67.34,2.5,35.4,54.62,70.45,100,67.8,0.613,O=C(CCCCC1CCSS1)NCCOC(=O)Cc1ccc(O)c(O)c1 (configuration not stated),Non-Toxic,Active,Active,
2480,45.21,63.52,78.9,3.87,45.89,60.78,89.78,100,130,0.32,O=C(CCCCC1CCSS1)NCCOCCOC(=O)Cc1ccc(O)c(O)c1 (configuration not stated),Non-Toxic,Active,Active,
110,15.23,35.89,60.98,,,,,,37.2,1.146,COc1ccc(CC(=O)OCCCNC(=O)CCCCC2CCSS2)cc1OC (configuration not stated),Non-Toxic,Active,Active,Stabilty [27]: Unstable
